In ChEMBL document CHEMBL5620424, “Design, synthesis and evaluation of novel 2-phenyl-3-(1H-pyrazol-4-yl)pyridine positive allosteric modulators for the M4 mAChR” (Eur J Med Chem, 2023):

Experiments:
[1] = biological target: T1, Muscarinic acetylcholine receptor M4 (Homo sapiens) (UniProt P08173); assay: Positive allosteric modulation at human M4 mAChR expressed in Flp-In-CHO cells co-expressing CAMYEL biosensor assessed as change in maximum ACh-mediated response at 10 uM incubated for 5 mins by BRET assay relative to control; format: cell-based
T1 sequence (whole entry): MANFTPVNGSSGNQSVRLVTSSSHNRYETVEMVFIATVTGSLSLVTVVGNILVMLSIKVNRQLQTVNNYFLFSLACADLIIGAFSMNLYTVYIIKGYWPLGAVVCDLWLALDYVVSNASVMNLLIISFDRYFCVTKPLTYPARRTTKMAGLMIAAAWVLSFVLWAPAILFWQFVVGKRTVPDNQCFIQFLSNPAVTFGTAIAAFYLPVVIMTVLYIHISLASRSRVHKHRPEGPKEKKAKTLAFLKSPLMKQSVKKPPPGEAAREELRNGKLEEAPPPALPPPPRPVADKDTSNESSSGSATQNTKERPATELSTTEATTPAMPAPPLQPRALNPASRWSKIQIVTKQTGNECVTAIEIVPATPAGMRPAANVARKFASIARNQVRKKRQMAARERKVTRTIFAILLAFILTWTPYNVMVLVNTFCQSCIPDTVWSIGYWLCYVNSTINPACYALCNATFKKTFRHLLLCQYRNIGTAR
Outline: (§1)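 FlpInCHO cells stably expressing human M4 mAChR, transiently transfected with CAMYEL cAMP BRET biosensor (60 ng/well, PEI), assayed 48 h later in HBSS pH 7.4. Full ACh concentration-response curve alone or with modulator at 1 or 10 μM, co-added with coelenterazine h (5 μM), 5 min, 37 °C. Three-parameter logistic fit; ACh curve values subtracted from ACh+modulator values. Δbaseline and ΔEmax given as % of maximal ACh response without modulator. 4 experiments in duplicate, SEM pooled.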

[2] = biological target: T1, Muscarinic acetylcholine receptor M4 (Homo sapiens); assay: Positive allosteric modulation at human M4 mAChR expressed in Flp-In-CHO cells co-expressing CAMYEL biosensor assessed as change in ACh-mediated response incubated for 5 mins by BRET assay; format: cell-based; settings: filed as positive allosteric modulator; outline: as §1
[3] = biological target: T1, Muscarinic acetylcholine receptor M4 (Homo sapiens); assay: […] human M4 mAChR expressed in Flp-In-CHO cells co-expressing CAMYEL biosensor assessed as change in baseline response at 10 uM incubated for 5 mins by BRET assay relative to control; format: cell-based; outline: as §1
[4] = biological target: T1, Muscarinic acetylcholine receptor M4 (Homo sapiens); assay: Positive allosteric modulation at Rluc-tagged human M4 mAChR expressed in Flp-In-CHO cells co-expressing eYFP-tagged beta-arrestin 2 assessed as ACh-mediated beta-arrestin 2 recruitment co-operativity (log alpha beta) incubated for 5 mins by luminometry; format: cell-based; settings: filed as positive allosteric modulator
Outline: (§2)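 FlpInCHO cells co-transfected with human M4-Rluc8 (20 ng/well) and β-arrestin-2-eYFP (80 ng/well) using PEI, assayed after 48 h. Coelenterazine h (5 μM) preincubated 5 min, then ACh plus modulator ranges for 5 min at 37 °C; BRET at 475/535 nm. Fit to simplified operational model with slope 1 and KB fixed from binding. 4–5 experiments in duplicate.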

[5] = biological target: T1, Muscarinic acetylcholine receptor M4 (Homo sapiens); assay: Positive allosteric modulation at human M4 mAChR expressed in Flp-In-CHO cells co-expressing CAMYEL biosensor assessed as ACh-mediated cAMP signalling co-operativity (log alpha beta) incubated for 5 mins by BRET assay; format: functional, cell-based; settings: filed as positive allosteric modulator
Outline: (§3)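 CAMYEL-transfected FlpInCHO-hM4 cells (48 h post-transfection) given ACh and modulator concentration ranges in full interaction design, 5 min at 37 °C; BRET read with coelenterazine h. Fit to complete operational model of allosterism and agonism with ACh KA and modulator KB fixed from binding assays. Gives log τB and log αβ. 4–5 experiments in duplicate.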

[6] = biological target: T1, Muscarinic acetylcholine receptor M4 (Homo sapiens); assay: Positive allosteric modulation at Rluc-tagged human M4 mAChR expressed in Flp-In-CHO cells co-expressing eYFP-tagged beta-arrestin 2 assessed as efficacy of ACh-mediated beta-arrestin 2 recruitment (log tau B) incubated for 5 mins by luminometry; format: cell-based; settings: filed as positive allosteric modulator; outline: as §2
[7] = biological target: T1, Muscarinic acetylcholine receptor M4 (Homo sapiens); assay: Displacement of 3[H]-NMS from human M4 mAChR expressed in Flp-In-CHO cells assessed as binding constant incubated for 6 hrs by microbeta2 plate reader assay; format: cell-based; settings: filed as positive allosteric modulator
Outline: (§4)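 Intact FlpInCHO-hM4 cells, 20,000/well grown overnight, in HBSS pH 7.4 with [3H]-NMS 0.5 nM, ACh (0.01 μM–10 mM) and modulator (0.1–10 μM), shaken 6 h at room temperature. Washed with ice-cold 0.9% NaCl, then scintillation counting. Nonspecific binding defined with 10 μM atropine. pKB and log α(ACh) from global fit to allosteric ternary complex model, with log α′(NMS) fixed at –3 under strong negative cooperativity. 4–5 experiments in duplicate.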

[8] = biological target: T1, Muscarinic acetylcholine receptor M4 (Homo sapiens); assay: Positive allosteric modulation at human M4 mAChR expressed in Flp-In-CHO cells co-expressing CAMYEL biosensor assessed as efficacy of ACh-mediated cAMP signalling (log tau B) incubated for 5 mins by BRET assay; format: functional, cell-based; settings: filed as positive allosteric modulator; outline: as §3
[9] = biological target: T1, Muscarinic acetylcholine receptor M4 (Homo sapiens); assay: Displacement of 3[H]-NMS from human M4 mAChR expressed in Flp-In-CHO cells assessed as binding co-operativity (log alpha) incubated for 6 hrs in presence of ACh by microbeta2 plate reader assay; format: cell-based; settings: filed as positive allosteric modulator; outline: as §4
[10] = filed as positive allosteric modulator

Cc1ccc(-c2cnn(CC3CCN(C(=O)OC(C)(C)C)CC3)c2)c(-c2ccc3c(c2)C(=O)N(C)C3)n1
Emax [1, 10]: 52.5% | deltapEC50 [2]: 0.6 | Activity [3]: 5.53%

Cc1ccc(-c2cnn(CC3CCCC3)c2)c(-c2cccc(C(=O)N(C)C)c2)n1
log(activity) [4]: 1.06 | log(activity) [5]: 2.03 | log(activity) [6]: -0.83 | Emax [1, 10]: 97.7% | pKb [7]: 4.49 | log(activity) [8]: -0.58 | deltapEC50 [2]: 0.25 | Activity [3]: 33.2% | log(activity) [9]: 1.47

Cc1ccc(-c2cnn(CC3CCCC3)c2)c(-c2ccccc2)n1
log(activity) [4]: 1.87 | log(activity) [5]: 2.46 | log(activity) [6]: 0.87 | Emax [1]: 21.8% | pKb [7]: 4.68 | log(activity) [8]: 0.04 | deltapEC50 [2]: 1.15 | Activity [3]: 32.1% | log(activity) [9]: 1.98

Cc1ccc(-c2cnn(CC3CCCCC3)c2)c(-c2ccc3c(c2)C(=O)N(C)C3)n1
log(activity) [4]: 1.1 | log(activity) [5]: 2.01 | log(activity) [6]: 0.56 | Emax [1, 10]: 63.9% | pKb [7]: 6.11 | log(activity) [8]: -0.88 | deltapEC50 [2]: 0.73 | Activity [3, 10]: 106% | log(activity) [9]: 1.92

Cc1ccc(-c2cnn(CC3CCCC3)c2)c(-c2ccc(N)cc2)n1
Emax [1, 10]: 80.6% | deltapEC50 [2]: 1.31 | Activity [3, 10]: 88.1%

Cc1ccc(-c2cnn(CC3CCCC3)c2)c(-c2cccc(N)c2)n1
Emax [1, 10]: 53.5% | deltapEC50 [2]: 1.35 | Activity [3, 10]: 51.7%

CCCN1Cc2ccc(-c3nc(C)ccc3-c3cnn(CC4CCCC4)c3)cc2C1=O
Emax [1, 10]: 50.5% | deltapEC50 [2]: 2.11 | Activity [3, 10]: 83.3%

CN1Cc2ccc(-c3ccncc3-c3cnn(CC4CCCC4)c3)cc2C1=O
Emax [1, 10]: 66.6% | deltapEC50 [2]: 1.49 | Activity [3, 10]: 90.6%

Cc1ccc(-c2cnn(CC(C)C)c2)c(-c2ccc3c(c2)C(=O)N(C)C3)n1
Emax [1, 10]: 84.8% | deltapEC50 [2]: 1.36 | Activity [3, 10]: 108%

Cc1ccc(-c2cnn(CC3CC3)c2)c(-c2ccc3c(c2)C(=O)N(C)C3)n1
log(activity) [4]: 1.29 | log(activity) [5]: 2.22 | log(activity) [6]: 0.64 | Emax [1, 10]: 69.6% | pKb [7]: 5.84 | log(activity) [8]: -0.54 | deltapEC50 [2]: 1.64 | Activity [3, 10]: 102% | log(activity) [9]: 1.95

CN1Cc2ccc(-c3ncccc3-c3cnn(CC4CCCC4)c3)cc2C1=O
log(activity) [4]: 2.09 | log(activity) [5]: 2.47 | log(activity) [6]: 0.51 | Emax [1, 10]: 41.6% | pKb [7]: 5.33 | log(activity) [8]: -0.81 | deltapEC50 [2]: 0.88 | Activity [3]: 13% | log(activity) [9]: 2.18

CN1Cc2ccc(-c3cnccc3-c3cnn(CC4CCCC4)c3)cc2C1=O
Emax [1, 10]: 56.8% | deltapEC50 [2]: 0.17 | Activity [3, 10]: 47.2%

CNC(=O)c1cccc(-c2nc(C)ccc2-c2cnn(CC3CCCC3)c2)c1
Emax [1, 10]: 61.3% | deltapEC50 [2]: 1.99 | Activity [3, 10]: 78.2%

Cc1ccc(-c2cnn(CC3CCC3)c2)c(-c2ccc3c(c2)C(=O)N(C)C3)n1
Emax [1, 10]: 74% | deltapEC50 [2]: 1.05 | Activity [3, 10]: 124%

CN1Cc2ccc(-c3nccnc3-c3cnn(CC4CCCC4)c3)cc2C1=O
log(activity) [4]: 0.94 | log(activity) [5]: 1.81 | log(activity) [6]: 0.07 | Emax [1]: 35.1% | pKb [7]: 4.55 | log(activity) [8]: -0.74 | deltapEC50 [2]: -0.34 | Activity [3, 10]: 48.5% | log(activity) [9]: 1.41

Cc1ccc(-c2cnn(Cc3ccccc3)c2)c(-c2ccc3c(c2)C(=O)N(C)C3)n1
Emax [1, 10]: 63.8% | deltapEC50 [2]: 1.87 | Activity [3, 10]: 77.1%

Cc1ccc(-c2cn(CC3CCCC3)nn2)c(-c2ccc3c(c2)C(=O)N(C)C3)n1
Emax [1]: 11.8% | deltapEC50 [2]: 1.07 | Activity [3]: 20%

Cc1ccc(-c2cnn(C)c2)c(-c2ccc3c(c2)C(=O)N(C)C3)n1
Emax [1]: 27% | deltapEC50 [2]: 0.57 | Activity [3]: 13.7%

Cc1ccc(-n2cc(CC3CCCC3)nn2)c(-c2ccc3c(c2)C(=O)N(C)C3)n1
Emax [1]: 13.9% | deltapEC50 [2]: 1.06 | Activity [3]: 24.5%

Cc1ccc(-c2cnn(CC3CCCC3)c2)c(-c2ccc3c(c2)NC(=O)C3)n1
Emax [1]: 39% | deltapEC50 [2]: 1.24 | Activity [3]: 18.6%

CC(=O)Nc1cccc(-c2nc(C)ccc2-c2cnn(CC3CCCC3)c2)c1
Emax [1, 10]: 57.7% | deltapEC50 [2]: 1.63 | Activity [3, 10]: 52.2%

Cc1ccc(-c2ccc3c(c2)C(=O)N(C)C3)c(-c2cnn(CC3CCOCC3)c2)n1
Emax [1]: 3.58% | deltapEC50 [2]: 0.58 | Activity [3]: 4.76%

Cc1ccc(-c2cnn(CC3CCCC3)c2)c(-c2cccc(C(N)=O)c2)n1
Emax [1, 10]: 65.6% | deltapEC50 [2]: 1.33 | Activity [3, 10]: 77.3%

Cc1ccc(-c2cnn(CC3CCCC3)c2)c(-c2ccc3c(c2)C(=O)NC3)n1
Emax [1, 10]: 73.3% | deltapEC50 [2]: 2.57 | Activity [3, 10]: 89.7%

CN1Cc2ccc(-c3ccccc3-c3cnn(CC4CCCC4)c3)cc2C1=O
Emax [1]: 25.6% | deltapEC50 [2]: 0.63 | Activity [3]: 6.49%

Cc1ccc(-c2cnn(CC3CCOCC3)c2)c(-c2ccc3c(c2)C(=O)N(C)C3)n1
Emax [1, 10]: 47.1% | deltapEC50 [2]: 1.16 | Activity [3, 10]: 86.7%
